Source: PubChem BioAssay
CendR NRP1 mod: modulators of CendR peptide binding to NRP-1, primary screen, biochemical, fluorescence polarization, uHTS; inhibition, % at 25 µM; Neuropilin-1 (Homo sapiens), O14786; FAM-RPARPAR peptide binding to NRP-1; actives 0.85% (n = 360,000);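 active = inhibition or corrected inhibition above about 18%, plus a signal ratio from 0.5 to 1.5, limit read from the data, passing the limit was not always enough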
Target sequence (O14786 whole entry, looked up): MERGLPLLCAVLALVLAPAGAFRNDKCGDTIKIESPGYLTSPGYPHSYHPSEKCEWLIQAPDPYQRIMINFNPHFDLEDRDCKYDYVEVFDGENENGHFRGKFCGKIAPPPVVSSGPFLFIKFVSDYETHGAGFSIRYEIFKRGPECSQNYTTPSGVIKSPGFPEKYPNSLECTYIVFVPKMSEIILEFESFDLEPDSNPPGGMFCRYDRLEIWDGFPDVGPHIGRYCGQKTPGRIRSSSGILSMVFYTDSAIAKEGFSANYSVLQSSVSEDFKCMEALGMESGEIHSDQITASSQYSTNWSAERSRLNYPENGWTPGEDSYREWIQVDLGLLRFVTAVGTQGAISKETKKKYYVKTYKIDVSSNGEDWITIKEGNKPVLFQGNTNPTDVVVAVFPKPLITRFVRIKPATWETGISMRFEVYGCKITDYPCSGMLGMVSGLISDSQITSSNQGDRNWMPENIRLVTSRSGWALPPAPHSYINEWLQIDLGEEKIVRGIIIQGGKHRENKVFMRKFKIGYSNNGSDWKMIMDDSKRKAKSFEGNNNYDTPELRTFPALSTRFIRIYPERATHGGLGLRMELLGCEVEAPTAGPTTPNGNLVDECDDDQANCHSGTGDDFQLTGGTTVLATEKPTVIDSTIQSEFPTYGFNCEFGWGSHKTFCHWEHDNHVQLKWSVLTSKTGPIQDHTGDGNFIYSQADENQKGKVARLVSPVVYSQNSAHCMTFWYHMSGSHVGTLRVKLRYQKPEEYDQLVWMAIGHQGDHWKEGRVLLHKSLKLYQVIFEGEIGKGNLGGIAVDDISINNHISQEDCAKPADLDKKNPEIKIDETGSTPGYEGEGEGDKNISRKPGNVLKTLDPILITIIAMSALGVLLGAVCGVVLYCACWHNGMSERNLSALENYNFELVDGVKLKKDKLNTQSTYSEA
AI-2 QS modul: Vibrio harveyi AI-2 quorum sensing modulators, primary screen, JMH597 strain, luminescence/OD600 ratio; AID 2094, 2009; actives 0.4% (n = 300,000); Vibrio harveyi JMH597 AI-2 luminescence/OD600 ratio, 9 h; hits give low values; strain lacks LuxN and CqsS sensors; 0 = neutral-control median; activity change, % at 7.5 µM; in the data active = activity change below about -75%, passing the limit was not always enough;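 note: luminescence divided by OD600 gain over 9 h not by final OD600 alone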
V-ATPase pHluor: regulators of yeast V-ATPase proton pumping, primary screen, pHLuorin cytosolic pH fluorescence; S. cerevisiae; response, % at 10 µM; actives 0.37% (n = 350,000); in the data active = response mostly above about 7.3%, no sharp cut-off; inactive = mostly below about 5.4%; note: actives read high
T cruzi inh: inhibitors of intracellular T. cruzi growth, primary screen, luminescence, NIH3T3 host cells | inhibition, % (concentration not given with the values) | T. cruzi beta-gal in NIH3T3, 90 h | actives 1.4% (n = 300,000);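 active = mean inhibition across valid replicates above about 55%, limit read from the data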;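 note: signal also drops with host cell toxicity which is not excluded here; 0% = plate median of DMSO wells and 100% = zero luminescence signal; higher percent means less beta-gal luminescence so fewer parasites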
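compound dosing = single 50 nL compound addition per well in DMSO | material = NIH/3T3 host cells with β-galactosidase reporter T. cruzi | input = 5,000 host fibroblasts per well | timing = ≥90 h infection period, 3 h prior cell attachment | read-out basis = percent inhibition of parasite-derived β-gal signal | detection = GalScreen β-gal luminescence, detergent lysis, 60 min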
HIF activator: HIF pathway transcriptional activators, primary screen, cell-based, U2OS HRE-luciferase, luminescence; actives 0.32% (n = 300,000); activation, % at 7.5 µM (by protocol); U2OS HRE-luciferase reporter; normalized: DMSO 0%, desferrioxamine 100%;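 active = mean activation of at least 10% of the iron chelator positive control signal, with at least half of replicates also reaching 10%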
Yeast superoxide: reduction of superoxide in aged yeast, primary screen, HTS | S. cerevisiae aged cells, superoxide DHE fluorescence; hits give low values | superoxide response (% of plate mean), % at 10 µM | actives 0.18% (n = 330,000) | AID 2690, 2010;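 active = superoxide response under a set limit, about three screen SD below normal, cut at about 65% in these data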;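 note: yeast aged for seven days with compound at 30 °C before DHE staining; 100% = average MFI of all compound-treated wells on the plate with controls excluded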
Starred values were filed as active, the others as inactive; . = not tested or not shown. Only some compounds are listed: those with a hit (about 3% of all), similar ones and a draw of the others.

SMILES | CendR NRP1 mod | AI-2 QS modul | V-ATPase pHluor | T cruzi inh | HIF activator | Yeast superoxide
C=CCOc1nc(-c2ccccc2Cl)nc2ccccc12 | -2 | -1 | -2 | -1 | 63* | 100
CC(=O)Oc1cc2c(c3ccccc13)CCC2=O | 31* | . | -2 | . | . | .
Cc1nc2c(C(=O)NCc3ccc4c(c3)OCO4)cnn2c(C)c1Cc1ccc(F)cc1Cl | 4 | -2 | 1 | 34 | 0 | 81
CC1CCN(S(=O)(=O)c2ccc(C(C)C)cc2)CC1 | 19 | -88* | 0 | 8 | 0 | 91
O=c1c(C=NCC2CCCO2)c(-c2ccccc2)[nH]n1-c1ccc([N+](=O)[O-])cc1 (centres undefined) | -27 | 14 | 0 | 34 | 1 | 95
COc1ccc(NC(=O)CNCc2ccc(Cl)cc2)cc1S(=O)(=O)N1CCOCC1 | 2 | . | 0 | . | . | 79
Oc1ccc(-c2csc(Nc3ncccn3)n2)c(O)c1 | -2 | 22 | 15* | 27 | 2 | 89
OC(c1ccccc1)c1ncc(-c2ccccc2F)[nH]1 (centres undefined) | 11 | . | . | . | . | .
COc1cccc2cc(-c3nc4ccccc4o3)c(=O)oc12 | 30* | 11 | 3 | 0 | 1 | 68
Cc1occc1C(=O)Nc1cccc(Cl)c1Cl | 29* | -22 | 5 | -6 | 2 | 106
Cc1c(NC(=O)Nc2ccc([N+](=O)[O-])cc2)c(=O)n(-c2ccccc2)n1C | -8 | 14 | -2 | -6 | 1 | 99
NC(=S)NN=Cc1nccc2ccccc12 | 11 | . | 1 | . | . | .
CCC1CCCCN1CCCNC(=O)CCCNC(=O)Cn1cnc2sc3c(c2c1=O)CCCC3 (centres undefined) | 7 | 14 | 2 | -17 | -1 | 94
CC(C)(C)c1cc(C(=O)N2CCN(c3ncccn3)CC2)ccn1 | 0 | 5 | -1 | -10 | 882* | 118
O=C(NCCCn1cccn1)C1CCC(=O)N(Cc2ccccc2F)C1 (centres undefined) | 5 | 0 | 2 | -6 | 0 | 110
COc1ccc(-c2cc(N)n(S(=O)(=O)c3c(F)c(F)c(F)c(F)c3F)n2)cc1OC | 26* | -6 | -4 | 22 | 2 | 116
CCn1c(SC(C)C(=O)Nc2nccs2)nnc1-c1ccncc1 (centres undefined) | 24* | 9 | -2 | -3 | 0 | 95
Cc1ccccc1SCC(=O)Nc1cc(C(F)(F)F)ccc1N1CCOCC1 | -4 | 39 | 0 | 65* | 0 | 119
O=C(Nc1ccc(F)cc1)N1CCCCCC1 | 15 | 7 | 1 | 0 | 1 | 98
COc1ccc(/C=C2\SC(=O)N(CC(=O)N(C)C3CCS(=O)(=O)C3)C2=O)cc1 (centres undefined) | 13 | 59 | -1 | -7 | 1 | 86
CC(C)OC(=O)c1cn(-c2ccccc2)nc1-c1ccco1 | -43 | 4 | -1 | 56* | 1 | 83
COc1ccc(S(=O)(=O)N2CCCCC2)cc1NC(=O)c1c(F)cccc1Cl | 26* | . | -6 | . | . | .
NC(=S)N/N=C/c1cccc(/C=N/NC(N)=S)c1 | 3 | 49 | 2 | -4 | 0 | 82
Cc1[nH]n(C(N)=S)c(=O)c1N=Nc1ccc([N+](=O)[O-])cc1Cl | 39* | 6 | 0 | 1 | 0 | 111
C/C(=N\O)C(=O)Nc1ccccc1 | 4 | 8 | 6 | -13 | 231* | 100
SMILES | CendR NRP1 mod | AI-2 QS modul | V-ATPase pHluor | T cruzi inh | HIF activator | Yeast superoxide
Cc1nn(C(=O)C2CC2)c(C)c1Sc1ccc(Cl)cc1 | 10 | 2 | 1 | -23 | 0 | 101
COC(=O)N/N=C/c1cccnc1 | 2 | 10 | 2 | 0 | -1 | 99
CC1CCC(C(C)C)C(OC(=O)COC(=O)c2cc(O)ccc2N)C1 (centres undefined) | -18 | 21 | 0 | 70* | -1 | 83
Cn1c(SCC(=O)O)nc2sc3c(c2c1=O)CCC3 | -1 | 16 | -1 | -12 | -2 | 95
Cc1c(C(=O)Nc2nc3ccccc3[nH]2)oc2ccccc12 | -7 | 0 | 1 | -6 | 0 | 98
CN=c1c([N+](=O)[O-])nn(-c2ccc3c(c2)OCCO3)n1O | 4 | 90 | 0 | 61* | 1 | 117
O=C(N/N=C/c1cc([N+](=O)[O-])ccc1O)c1cccc2cc[nH]c12 | -5 | -22 | 1 | 57* | 27* | 77
Oc1c(CN2CCc3ccccc3C2)cc(Cl)c2cccnc12 | -22 | -89* | -3 | 51 | 50* | 85
COc1ccc(CNC(C)CCc2ccccc2)cc1 (centres undefined) | -4 | 12 | -1 | 23 | 0 | 102
Nc1ccc(-c2nc3ncccc3o2)c(O)c1 | -10 | -1 | -2 | -12 | 3 | 111
CN(C)S(=O)(=O)c1ccc(Cl)c(C(=O)Nc2nc3ccccc3[nH]2)c1 | 6 | 5 | -3 | -8 | 0 | 90
COc1ccc(/C=C/C(=O)NC(=S)NNC(=O)Cc2cccs2)cc1OC | 3 | 39 | -2 | -23 | -23 | 123
Nc1nc2ccc(Oc3ccccc3)cc2s1 | -1 | -81* | 0 | -29 | 2 | .
CCC1Oc2ccc(C)cc2N(CC(=O)N(Cc2cccnc2)Cc2ccc(C)o2)C1=O (centres undefined) | -2 | 8 | 0 | 57* | 0 | 109
N#Cc1nc(-c2cccs2)oc1NCc1ccccc1 | 5 | -91* | 0 | 3 | 0 | 103
CSc1ccc(CN(C)CCc2ccccn2)cc1 | 5 | 7 | 0 | 59* | -3 | 113
O=C(Nc1ccc(Cl)cc1)Nc1csc([N+](=O)[O-])c1 | 4 | -83* | 1 | 30 | 2 | 96
Cc1ccn2c(=O)nc(SCC(=O)N3N=C(c4cccs4)CC3c3ccc(F)cc3)nc2c1 (centres undefined) | 8 | 26 | 1 | 59* | 0 | 103
COc1ccc([C@H]2/C=C\CN(S(=O)(=O)c3ccc(C)cc3)[C@@H](C)C(=O)N2Cc2ccc(F)cc2)cc1 | 14 | -1 | 7 | 29 | 0 | 105
Cc1nc2c(C(=O)NCc3ccco3)cnn2c(C)c1Cc1ccc(F)cc1Cl | 9 | 5 | -5 | 74* | 0 | 113
